Experimental data pooled from the literature.
Lines come from different studies, so protocols differ.
Target: Interleukin-1 receptor-associated kinase 4 (IRAK4, Homo sapiens, UniProt Q9NWZ3)
Sequence (Q9NWZ3 1-460, as in one of the studies): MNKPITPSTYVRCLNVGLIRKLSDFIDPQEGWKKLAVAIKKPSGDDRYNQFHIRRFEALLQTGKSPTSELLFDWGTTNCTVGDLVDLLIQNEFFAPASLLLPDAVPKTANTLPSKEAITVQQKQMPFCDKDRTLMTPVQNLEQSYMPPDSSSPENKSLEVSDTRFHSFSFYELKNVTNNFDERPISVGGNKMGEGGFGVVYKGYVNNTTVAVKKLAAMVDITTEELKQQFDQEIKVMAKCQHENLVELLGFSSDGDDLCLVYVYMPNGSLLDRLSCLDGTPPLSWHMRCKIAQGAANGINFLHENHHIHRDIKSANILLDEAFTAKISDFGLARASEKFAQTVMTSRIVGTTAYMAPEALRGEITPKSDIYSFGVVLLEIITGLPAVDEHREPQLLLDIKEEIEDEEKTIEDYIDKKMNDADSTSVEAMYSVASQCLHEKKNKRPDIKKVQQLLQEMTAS

Nc1ncc(-c2nc(N3CCOCC3)nc(N3CCOCC3)n2)c(C(F)F)n1 — remaining binding (binding; competition with immobilised ligand; 10 µM): 72%
CC(C)(C)c1cc(C=C(C#N)C#N)cc(Br)c1O — remaining activity (enzyme activity; inhibitor; 0.5 µM): 182%
Cc1nn(C)cc1-c1nc2c(N3CCN(Cc4ccc(Cl)cc4)CC3)c(Cl)cnc2[nH]1 — remaining binding (binding; competition with immobilised ligand; 1 µM): 74%
COc1ncccc1-c1cnn2ccc(N3CCN(C(=O)OC(C)C)CC3)nc12 — remaining binding (binding; competition with immobilised ligand; 1 µM): 100%
Cn1cncc1[C@@](O)(COc1ccc(C#N)cc1-c1ccc(OC(F)(F)F)cc1)c1ccc(C#N)cc1 — remaining binding (cell-free assay; competition with immobilised ligand; 1 µM): 80%
C#Cc1n[nH]c2c(-c3cn([C@@H](C)c4ccccn4)c(=O)[nH]c3=O)cc(F)cc12 — inhibition (enzyme activity; inhibitor; 0.1 µM): 14.7%
N#CC1(c2ccccn2)CCN(Cc2cc(C(=O)O)c(=O)n3ccccc23)CC1 — remaining binding (cell-free assay; competition with immobilised ligand; 1 µM): 83%
COc1cc(Nc2ncc(F)c(Nc3ccc4c(n3)NC(=O)C(C)(C)O4)n2)cc(OC)c1OC — inhibition (binding; 10 µM): 96%
Cn1cc(-c2cc(F)cc(N3CCn4c(cc5c4CCCC5)C3=O)c2CO)cc(Nc2ccc(N3CCN(C4COC4)CC3)cn2)c1=O — inhibition (enzyme activity; inhibitor; 0.1 µM): 8%
C#Cc1n[nH]c2c(-c3cn([C@@H](C)c4ccccc4)c(=O)[nH]c3=O)cc(F)cc12 — inhibition (enzyme activity; inhibitor; 0.1 µM): 11.7%
Cn1cc(-c2cccc(N3CCc4c(sc5c4CC(C)(C)C5)C3=O)c2CO)cc(Nc2ccncn2)c1=O — inhibition (enzyme activity; inhibitor; 1 µM): 6%
O=c1[nH]c2ccccc2n1C1CCN(Cc2ccc(-c3[nH]c4cc5ncnc5cc4nc3-c3ccccc3)cc2)CC1 — remaining signal (cell-free assay; 0.5 µM): 201%
